Experiments:
[1] = Diuretic activity at 40 mg/kg (screening dose-100.8 umol/kg) in […] in a one stage experiment; T/C = urine vol of treated rats / urine vol of control rats; type: functional
Method in brief: (§1)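 40 mg/kg given by gavage in 25 mL/kg 0.9% saline with 0.5% (carboxymethyl)cellulose. Four rats per agent, two per metabolism cage; 20 controls; 5 h urine. T/C = treated/control urine volume. Stage-1 T/C of 1.66 or more leads to stage 2; product T/C1·T/C2 of 3.34 or more counts as active.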

[2] = Diuretic activity at 40 mg/kg (screening dose-105.3 umol/kg) in […] in a one stage experiment; T/C = urine vol of treated rats / urine vol of control rats; type: functional; method in brief: as §1
Rattus norvegicus [3] = assay: Mean excretion of sodium in conscious rats at a dose of 100 mg/kg given orally; type: ADME, organism-based; design: dose 100 mg/kg, route oral; details: in vivo, po
Method in brief: (§2)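 Male Sprague-Dawley rats, about 160 g, fasted 24 h and water withheld 1 1/2 h beforehand; food and water withheld during the test. Dosing by gavage with 25 mL/kg 0.9% saline containing 0.5% (carboxymethyl)cellulose, agent dissolved or suspended. Three cages of two rats each per dose, held in metabolism cages. Urine collected over 5 h. Volume given in mL, Na+ in mequiv. Significance versus control at P < 0.05.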

[4] = Diuretic activity at 40 mg/kg (screening dose-82.2 umol/kg) in […] in a two stage experiment; T/C1.2 = urine vol of treated rats / urine vol of control rats; type: functional; method in brief: as §1
Rattus norvegicus [5] = assay: Mean excretion of sodium in conscious rats at a dose of 3.0 mg/kg given orally; type: ADME, organism-based; design: dose 3 mg/kg, route oral; details: in vivo, po; method in brief: as §2
Rattus norvegicus [6] = assay: Mean excretion of potassium in conscious rats at a dose of 3.0 mg/kg given orally; type: ADME, organism-based; design: dose 3 mg/kg, route oral; details: in vivo, po
Method in brief: (§3)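 Secondary dose-response in male Sprague-Dawley rats (~160 g), fasted and hydrated as in the primary screen. Oral gavage at 0.3-100 mg/kg in 25 mL/kg saline/0.5% CMC, three cages of two rats per dose. Urine collected 5 h; Na, K, Cl, HCO3 measured. Values are mean excretion (mequiv), compared with controls at P < 0.05.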

[7] = Diuretic activity at 40 mg/kg (screening dose-82.2 umol/kg) in […] in a one stage experiment; T/C = urine vol of treated rats / urine vol of control rats; type: functional; method in brief: as §1
Rattus norvegicus [8] = species on record: Rattus norvegicus; assay: […]; type: ADME, organism-based, Urine; design: dose 100 mg/kg, route oral; details: in vivo, po, 100 mg/kg; method in brief: as §2
Rattus norvegicus [9] = assay: Mean excretion of Cl- in conscious rats at a dose of 0.3 mg/kg given orally; type: ADME, organism-based, Urine; design: dose 0.3 mg/kg, route oral; details: in vivo, po
Method in brief: (§4)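 Dose-response test in male Sprague-Dawley rats of about 160 g, fasted 24 h, with water withheld 1½ h before and during the test. Each rat got a single gavage of 25 mL/kg 0.9% saline with 0.5% carboxymethylcellulose carrying the agent (0.3–100 mg/kg range). Rats were housed two per metabolism cage, and urine was collected for 5 h. Mean urine volume (mL) was compared with controls (P < 0.05).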

Rattus norvegicus [10] = assay: Mean excretion of potassium in conscious rats at a dose of 0.3 mg/kg given orally; type: ADME, organism-based; design: dose 0.3 mg/kg, route oral; details: in vivo, po; method in brief: as §3
Rattus norvegicus [11] = species on record: Rattus norvegicus; assay: […]; type: ADME, organism-based, Urine; design: dose 3 mg/kg, route oral; details: in vivo, po, 3 mg/kg; method in brief: as §2
Rattus norvegicus [12] = species on record: Rattus norvegicus; assay: […]; type: ADME, organism-based, Urine; design: dose 30 mg/kg, route oral; details: in vivo, po, 30 mg/kg; method in brief: as §2
Rattus norvegicus [13] = assay: Mean excretion of potassium in conscious rats at a dose of 1.0 mg/kg given orally; type: ADME, organism-based; design: dose 1 mg/kg, route oral; details: in vivo, po; method in brief: as §3
Rattus norvegicus [14] = assay: Mean excretion of chloride in conscious rats at a dose of 3.0 mg/kg given orally; type: ADME, organism-based; design: dose 3 mg/kg, route oral; details: in vivo, po; method in brief: as §3
Rattus norvegicus [15] = assay: Mean excretion of potassium in conscious rats at a dose of 10 mg/kg given orally; type: ADME, organism-based; design: dose 10 mg/kg, route oral; details: in vivo, po; method in brief: as §3
Rattus norvegicus [16] = assay: Mean excretion of sodium in conscious rats at a dose of 10 mg/kg given orally; type: ADME, organism-based; design: dose 10 mg/kg, route oral; details: in vivo, po; method in brief: as §2
Rattus norvegicus [17] = species on record: Rattus norvegicus; assay: […]; type: ADME, organism-based, Urine; design: dose 0.3 mg/kg, route oral; details: in vivo, po, 0.3 mg/kg; method in brief: as §4
Rattus norvegicus [18] = species on record: Rattus norvegicus; assay: […]; type: ADME, organism-based, Urine; design: dose 10 mg/kg, route oral; details: in vivo, po, 10 mg/kg; method in brief: as §2
Rattus norvegicus [19] = assay: Mean excretion of chloride in conscious rats at a dose of 100 mg/kg given orally; type: ADME, organism-based; design: dose 100 mg/kg, route oral; details: in vivo, po; method in brief: as §3
Rattus norvegicus [20] = assay: Mean excretion of chloride in conscious rats at a dose of 1.0 mg/kg given orally; type: ADME, organism-based; design: dose 1 mg/kg, route oral; details: in vivo, po; method in brief: as §3
Rattus norvegicus [21] = species on record: Rattus norvegicus; assay: […]; type: ADME, organism-based, Urine; design: dose 1 mg/kg, route oral; details: in vivo, po, 1 mg/kg; method in brief: as §4
Rattus norvegicus [22] = assay: Mean excretion of potassium in conscious rats at a dose of 100 mg/kg given orally; type: ADME, organism-based; design: dose 100 mg/kg, route oral; details: in vivo, po; method in brief: as §3
Rattus norvegicus [23] = assay: Mean excretion of […] in conscious rats at a dose of 1.0 mg/kg given orally; type: ADME, organism-based; design: dose 1 mg/kg, route oral; details: in vivo, po; method in brief: as §2
Rattus norvegicus [24] = assay: Mean excretion of sodium in conscious rats at a dose of 0.3 mg/kg given orally; type: ADME, organism-based; design: dose 0.3 mg/kg, route oral; details: in vivo, po; method in brief: as §2
Rattus norvegicus [25] = assay: Mean excretion of chloride in conscious rats at a dose of 10 mg/kg given orally; type: ADME, organism-based; design: dose 10 mg/kg, route oral; details: in vivo, po; method in brief: as §3
Rattus norvegicus [26] = assay: Mean excretion of potassium in conscious rats at a dose of 30 mg/kg given orally; type: ADME, organism-based; design: dose 30 mg/kg, route oral; details: in vivo, po; method in brief: as §3
Rattus norvegicus [27] = assay: Mean excretion of sodium in conscious rats at a dose of 30 mg/kg given orally; type: ADME, organism-based; design: dose 30 mg/kg, route oral; details: in vivo, po; method in brief: as §2
Rattus norvegicus [28] = assay: Mean excretion of chloride in conscious rats at a dose of 30 mg/kg given orally; type: ADME, organism-based; design: dose 30 mg/kg, route oral; details: in vivo, po; method in brief: as §3
[29] = Diuretic activity at 40 mg/kg (screening dose-77.5 umol/kg) in […] in a one stage experiment; T/C = urine vol of treated rats / urine vol of control rats; type: functional; method in brief: as §1
[30] = Diuretic activity at 40 mg/kg (screening dose-61.3 umol/kg) in […] in a one stage experiment; T/C = urine vol of treated rats / urine vol of control rats; type: functional; method in brief: as §1

**Q.** For `C=C(c1ccccc1)c1nnc2n1-c1ccc(Cl)cc1C(c1ccccc1)=NC2`, which “T/C 1” value [1] is on record?
**A.** 0.76

**Q.** Which “T/C 1” value [2] does the source give for `CC(CN(C)C)c1nnc2n1-c1ccc(Cl)cc1C(c1ccccc1)=NC2` (stereo not given) here?
**A.** 1.25

**Q.** For `CN(C)CC(c1ccccc1)c1nnc2n1-c1ccc(Br)cc1C(c1ccccc1)=NC2` (stereo not given), which “Mean excretion of Na+” value (Rattus norvegicus [3]) is on record?
**A.** 1.16 m equiv

**Q.** And the “T/C 1.2” value [4]?
**A.** 4.73

**Q.** What about the “Mean excretion of Na+” value (Rattus norvegicus [5]) of the same molecule?
**A.** 0.53 m equiv

**Q.** And the “Mean excretion of K+” value (Rattus norvegicus [6])?
**A.** 0.17 m equiv

**Q.** And the “T/C 1” value [7]?
**A.** 2.17

**Q.** What about the Mean urine volume (Rattus norvegicus [8]) of the same molecule?
**A.** 7.74 mL

**Q.** And the “Mean excretion of Cl-” value (Rattus norvegicus [9])?
**A.** 0.72 m equiv

**Q.** And the “Mean excretion of K+” value (Rattus norvegicus [10])?
**A.** 0.24 m equiv

**Q.** What about the Mean urine volume (Rattus norvegicus [11]) of the same molecule?
**A.** 3.4 mL

**Q.** What about the Mean urine volume (Rattus norvegicus [12]) of the same molecule?
**A.** 8.5 mL

**Q.** And the “Mean excretion of K+” value (Rattus norvegicus [13])?
**A.** 0.21 m equiv

**Q.** And the “Mean excretion of Cl-” value (Rattus norvegicus [14])?
**A.** 0.6 m equiv

**Q.** And the “Mean excretion of K+” value (Rattus norvegicus [15])?
**A.** 0.17 m equiv

**Q.** And the “Mean excretion of Na+” value (Rattus norvegicus [16])?
**A.** 0.74 m equiv

**Q.** And the Mean urine volume (Rattus norvegicus [17])?
**A.** 4.29 mL

**Q.** And the Mean urine volume (Rattus norvegicus [18])?
**A.** 5.1 mL

**Q.** And the “Mean excretion of Cl-” value (Rattus norvegicus [19])?
**A.** 1.01 m equiv

**Q.** What about the “Mean excretion of Cl-” value (Rattus norvegicus [20]) of the same molecule?
**A.** 0.62 m equiv

**Q.** And the Mean urine volume (Rattus norvegicus [21])?
**A.** 3.59 mL

**Q.** And the “Mean excretion of K+” value (Rattus norvegicus [22])?
**A.** 0.15 m equiv

**Q.** What about the “Mean excretion of Na+” value (Rattus norvegicus [23]) of the same molecule?
**A.** 0.64 m equiv

**Q.** What about the “Mean excretion of Na+” value (Rattus norvegicus [24]) of the same molecule?
**A.** 0.63 m equiv

**Q.** What about the “Mean excretion of Cl-” value (Rattus norvegicus [25]) of the same molecule?
**A.** 0.78 m equiv

**Q.** What about the “Mean excretion of K+” value (Rattus norvegicus [26]) of the same molecule?
**A.** 0.17 m equiv

**Q.** What about the “Mean excretion of Na+” value (Rattus norvegicus [27]) of the same molecule?
**A.** 1.18 m equiv

**Q.** What about the “Mean excretion of Cl-” value (Rattus norvegicus [28]) of the same molecule?
**A.** 1.16 m equiv

**Q.** Which “T/C 1” value [29] does the source give for `Clc1ccc2c(c1)C(c1ccccc1)=NCc1nnc(C(CN3CCOCC3)c3ccccc3)n1-2` (stereo not given) here?
**A.** 1.46

**Q.** With `CN1CCN(CC(c2ccccc2)c2nnc3n2-c2ccc(Cl)cc2C(c2ccccc2)=NC3)CC1.I` (stereo not given) as the molecule, how does the “T/C 1” value [30] read?
**A.** 1.02

Source: ChEMBL document CHEMBL1124476, “1-(2-aminoethyl)-6-aryl-4H- [1,2,4]triazolo[4,3-a][1,4]benzodiazepines with diuretic and natriuretic activity” (J Med Chem, 1989)
